Assay results reported in ChEMBL document CHEMBL1123837, “1-Amino-substituted 4-methyl-5H-pyrido[3',4':4,5]pyrrolo[3,2-c]pyridines: a new class of antineoplastic agents” (J Med Chem, 1987).
Activity calls are given as the source filed them. No cut-off for these calls is given here.

Legend:
[1] = tested on: L1210; experiment: (§1) In vitro cytotoxicity against L1210 cells was determined after 48 hours of incubation; assay type: functional, Mus musculus; details: read-out: ID50 (the source's name)
Outline: (§2)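 Exponentially growing L1210 cells were cultured in RPMI 1640 with 2 mM glutamine, penicillin/streptomycin and 10% fetal calf serum, under 5% CO2 at 37 °C. Drugs dissolved in distilled water were added to cells at 0.8 × 10^5 cells/mL for 48 h, then cells were counted. ID50 was estimated by regression of dose-response data, as the mean of two values from two independent experiments.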

[2] = tested on: Mus musculus; experiment: In vivo antitumor activity was determined against P388 leukemia cells expressed as treated/control at the dose of (1.25-20)mg/kg; IA = Inactive; assay type: functional, organism-based
Outline: (§3)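 Following NCI protocols, 10^6 viable P388 leukemia cells were inoculated ip on day 0 into male or female CDF1 hybrid mice, 10 per test group. Compounds in distilled water were given ip (0.1 mL/10 g body weight) at various doses on days 1–5. T/C = median survival day of treated / median survival day of negative controls × 100.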

[3] = tested on: Calf thymus DNA; experiment: Binding affinity for DNA by ethidium bromide displacement assay; assay type: nucleic-acid assay; details: Bos taurus
Outline: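 Competitive ethidium bromide displacement with calf thymus DNA at 10 µg/mL in 20 mM Na phosphate buffer, 0.1 M NaCl, 1 mM EDTA, pH 7.4. The apparent DNA affinity constant is given in 10^6 M^-1 ± standard deviation, from 6 values across two independent experiments.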

[4] = as §1; assay type: cell-based; details: mouse, read-out: ID50; outline: as §2
[5] = tested on: Mus musculus; experiment: In vivo antitumor activity was determined against P388 leukemia cells expressed as treated/control at the dose of (2.5-20)mg/kg; IA = Inactive; assay type: functional, organism-based; outline: as §3
[6] = tested on: Mus musculus; experiment: In vivo antitumor activity was determined against P388 leukemia cells expressed as treated/control at the dose of 40 mg/kg; T = toxic at this dose; assay type: organism-based; parameters: dose 40 mg/kg; outline: as §3
[7] = tested on: Mus musculus; experiment: In vivo antitumor activity was determined against P388 leukemia cells expressed as treated/control at the dose of (1.25-40)mg/kg; IA = Inactive; assay type: functional, organism-based; outline: as §3
[8] = tested on: Mus musculus; experiment: In vivo antitumor activity was determined against P388 leukemia cells expressed as treated/control at the dose of (80)mg/kg;T = toxic at this dose; assay type: functional, organism-based; outline: as §3
[9] = tested on: Mus musculus; experiment: In vivo antitumor activity was determined against P388 leukemia cells expressed as treated/control at the dose of (5-50)mg/kg; IA = Inactive; assay type: functional, organism-based; outline: as §3
[10] = tested on: Mus musculus; experiment: In vivo antitumor activity was determined against P388 leukemia cells expressed as treated/control at the dose of (2.5-40)mg/kg(nontoxic at highest dose tested.); IA = Inactive; assay type: functional, organism-based; outline: as §3
[11] = tested on: Mus musculus; experiment: In vivo antitumor activity was determined against P388 leukemia cells expressed as treated/control at the dosae of (2.5-40)mg/kg; IA = Inactive; assay type: functional, organism-based; outline: as §3
[12] = tested on: Mus musculus; experiment: In vivo antitumor activity was determined against P388 leukemia cells expressed as treated/control at the dosage of 20 mg/kg; assay type: functional; outline: as §3
[13] = tested on: Mus musculus; experiment: In vivo antitumor activity was determined against P388 leukemia cells expressed as treated/control at the dosage of 40 mg/kg; assay type: functional; outline: as §3
[14] = tested on: Mus musculus; experiment: In vivo antitumor activity was determined against P388 leukemia cells expressed as treated/control at the dosage of 10 mg/kg; assay type: functional; outline: as §3
[15] = tested on: Mus musculus; experiment: In vivo antitumor activity was determined against P388 leukemia cells expressed as treated/control at the dose of (0.30-60)mg/kg; IA = Inactive; assay type: functional, organism-based; outline: as §3

| Structure (SMILES) | K aff [3] [M⁻¹] | IC50 ([1]; Mus musculus, L1210, 48 h) [µM] | further results |
| --- | --- | --- | --- |
| CCCN(CCC)CCCNc1[nH]cc(C)c2nc3ccncc3c1-2 | 8000 | 3.3 | T/C [2]: inactive |
| CCN(CC)CCCNc1[nH]ccc2nc3ccncc3c1-2 | 15000 | – | CC50 at 48 h [4]: 46 µM; T/C [5]: inactive; T/C [6]: Toxic |
| CCN(CC)CCCNc1nccc2c1c1cnccc1n2C | 17000 | 1.6 | T/C [9]: inactive |
| CCN(CC)CCNc1[nH]cc(C)c2nc3ccncc3c1-2 | 12000 | 19.5 | T/C [5]: inactive; T/C [6]: Toxic |
| CCN(CC)CCCNc1ncc(C)c2c1c1cnccc1n2Cc1ccccc1 | 2000 | 6.4 | T/C [11]: inactive |
| CCN(CC)CCCNc1ncc(C)c2[nH]c3ccncc3c12 | – | – | IC50 [1]: 0.34 µM; T/C [12]: 148; T/C [13]: 155; T/C [14]: 135 |
| CCN(CC)CCCN(C)c1[nH]cc(C)c2nc3ccncc3c1-2 | 6000 | 224 | T/C [15]: inactive |

More lines, main results first:

| K aff [3] [M⁻¹] | Structure (SMILES) | IC50 ([1]; Mus musculus, L1210, 48 h) [µM] | further results |
| --- | --- | --- | --- |
| 3000 | CCN(CC)CCCN(C)c1ncc(C)c2c1c1cnccc1n2C | 52 | T/C [7]: inactive; T/C [8]: Toxic |
| 30000 | Cc1cnc(NCCCN2CCOCC2)c2c3cnccc3n(C)c12 | 5.3 | T/C [10]: inactive |
| 20000 | Cc1c[nH]c(NCCCN2CCOCC2)c2c3cnccc3nc1-2 | 19.2 | T/C [7]: inactive |
